Screening data (PubChem BioAssay)
ATG4B inhibitor: ATG4B (human) cysteine protease inhibition | inhibition, % at 8.33 µM | 0.51% of 340,000 active | Q9Y4P1 | ATG4B cleavage of LC3-PLA2, NBD-HPC fluorescence, 1 h; in the data active = inhibition above about 40%
ALR H2O2 inh: inhibitors of human sulfhydryl oxidase ALR | purified ALR, DTT oxidation, H2O2 HRP-luminol luminescence | inhibition, % (test concentration not listed) | 3.8% of 290,000 active | AID 485317;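 active = mean replicate inhibition above about 79%, with every replicate also reaching it, limit read from the data; inconclusive = only one of the two criteria met; inactive = mean below limit and not every replicate reaching it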
Target sequence (P55789 whole entry, looked up): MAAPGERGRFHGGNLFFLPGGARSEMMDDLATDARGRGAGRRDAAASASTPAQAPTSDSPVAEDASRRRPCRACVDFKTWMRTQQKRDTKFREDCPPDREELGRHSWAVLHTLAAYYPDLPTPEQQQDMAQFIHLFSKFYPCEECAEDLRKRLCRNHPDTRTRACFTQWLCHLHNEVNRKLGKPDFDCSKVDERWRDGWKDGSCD
NALP1 yeast inh: blocks the NALP1 inflammasome reconstituted in yeast; S. cerevisiae NALP1/ASC/caspase-1 growth, X-gal OD620, 72 h; inhibition, % at 10 µM; 0.61% of 280,000 active; in the data active = inhibition mostly above about 24%, no sharp cut-off; inactive = mostly below about 32%
Calb FLC: C. albicans growth modulation with fluconazole. C. albicans CaCi-2 (fluconazole-resistant clinical isolate) + fluconazole, Alamar Blue growth, 48 h. 0.57% of 300,000 active. growth inhibition, % (no concentration beside the values). AID 1979;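 active = growth inhibition above about 58% in most replicates, limit read from the data, passing the limit was not always enough; inconclusive = exactly half the replicates above a set limit; inactive = most replicates below a set limit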;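 also: all wells also contain fluconazole at 8 µg/ml as a sub-toxic cotreatment; 0% = median of DMSO wells and 100% = median of geldanamycin control wells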
UCH37 inh: blocks the human deubiquitinase UCH37; inhibition, % (concentration not given with the values); 0.33% of 330,000 active; purified proteasome/UCH37, Ub-AMC cleavage fluorescence;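 active = mean inhibition over replicate wells above about 20%, limit read from the data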;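 also: 0% = compound-free wells with enzyme and 100% = wells lacking proteasome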
Target sequence (Q9Y5K5 whole entry, looked up): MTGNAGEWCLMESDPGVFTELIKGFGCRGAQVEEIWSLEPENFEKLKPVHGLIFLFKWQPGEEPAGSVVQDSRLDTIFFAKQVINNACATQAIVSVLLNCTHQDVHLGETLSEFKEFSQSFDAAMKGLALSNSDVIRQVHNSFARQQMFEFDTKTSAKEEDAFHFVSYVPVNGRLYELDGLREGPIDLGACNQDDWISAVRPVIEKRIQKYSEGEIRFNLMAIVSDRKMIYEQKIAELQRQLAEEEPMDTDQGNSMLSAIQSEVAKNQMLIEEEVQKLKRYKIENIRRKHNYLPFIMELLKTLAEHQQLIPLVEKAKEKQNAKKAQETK
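Test system – human UCH37 enzyme supplied as purified proteasome complex · Incubation – 30 min preincubation with enzyme, 25 min cleavage at room temperature · Detection – AMC fluorescence from Ub-AMC cleavage, excitation 355 nm, emission 460 nm · Benchmarks – no-proteasome wells (full inhibition) and compound-free wells (no inhibition)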
NALP3 yeast inh: blocks the NALP3 inflammasome reconstituted in yeast; 0.39% of 330,000 active; inhibition, % at 10 µM; AID 2825; Yeast reconstituted NLRP3/ASC/caspase-1, beta-gal luminescence, 24 h;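 active = inhibition of 50% or more; inactive = inhibition below 50%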;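 also: plate controls were induced DMSO wells for no effect and uninduced yeast grown without galactose for full effect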
The depositor's hits bear a star; i = inactive; ? = inconclusive; / = not tested or not shown; ! = a repeat was not active. Only some compounds are listed: those with a hit (about 4.8% of all), similar ones and a draw of the others.

SMILES	ATG4B inhibitor	ALR H2O2 inh	NALP1 yeast inh	Calb FLC	UCH37 inh	NALP3 yeast inh
COc1ccc(NC(=O)CSc2ccc(NC(C)=O)cc2)cc1S(=O)(=O)N1CCCCC1	-8.6	98.8*	20.1	3.3	-0.4	7.1
O=C(Nc1cc(F)cc(F)c1)c1ccc(NCCc2ccccc2)c([N+](=O)[O-])c1	-5.7	-3.4	0.4	-0.9	2.4	3.0
CN(C)c1ccc(NC(=O)CC(NCc2ccccn2)C(=O)O)cc1 (configuration not stated)	6.3	99.9*	15.1	-4.8	2.1	4.1
CCOc1ccccc1N1C(=O)CC(Nc2ccc(N3CCOCC3)cc2)C1=O (configuration not stated)	-6.6	98.3*	17.8	-5.0	2.0	18.0
CCOc1ccc(-c2nc(CSCC(=O)NCc3ccco3)c(C)o2)cc1	7.7	97.6*	-11.3	0.4	4.1	-4.4
Cc1ccc(OCc2cc(C(=O)NCc3ccc(OC(F)(F)F)cc3)no2)cn1	8.5	1.8	9.6	8.8	3.8	6.7
CN1CCN(Cc2cc(COCc3ccccc3)c3cccnc3c2O)CC1	-2.1	/	9.2	109.5*	/	30.0
C=CCn1c(SCC(=O)c2ccc(O)c(O)c2)nnc1-c1ccccc1OC	-4.8	64.4	17.1	-25.5	6.1	8.2
Cc1ccc(SC(=O)c2c([N+](=O)[O-])c(C)nn2C)cc1	-4.6	/	/	-11.3	5.2	17.9
COc1ccc(C2Nc3ccccc3C(=O)N2O)cc1OC (configuration not stated)	1.3	-10.1	-3.5	97.4*	-0.9	9.1
S=c1[nH]nc(-c2ccccn2)n1/N=C/c1ccc(Br)s1	13.1	96.1*	5.0	?	/	15.8
COc1cccc(CNC(=O)c2ccc(OCC(=O)N3CCOCC3)c(OC)c2)c1	-2.9	-3.6	/	6.4	-0.7	5.3
O=C1CC(c2ccc3c(c2)OCO3)CN1 (configuration not stated)	-1.8	-9.0	-2.8	-9.4	27.1*	6.0
NC(=O)NN=Cc1cccc(C(F)(F)F)c1	/	/	/	/	1.9	/
COc1cc(C(=S)N2CCN(c3ccccc3Cl)CC2)cc(O)c1O	-0.5	98.6*	-16.4	91.4*	7.9	20.4
CC[n+]1c(/C=C/N(C)c2ccccc2)oc2ccc(Cl)cc21	6.5	28.4	32.7	-6.6	5.6	15.7
O=C(NN=Cc1cc(Br)c(Br)o1)c1cc2ccccc2o1	/	/	/	/	-55.7	/
COc1ccc([N+](=O)[O-])cc1NC(=O)CSCc1ccccc1C	9.0	98.9*	9.2	14.8	3.9	31.1
CC(=NO)C1C(=NO)CC2C1C2(C)C (configuration not stated)	/	/	/	/	2.0	/
CC(CCc1ccccc1)NC(=O)CN1CCOc2ccccc21 (configuration not stated)	0.9	98.5*	/	7.6	-0.7	16.2
Nc1ccc2nc(-c3ccccn3)[nH]c2c1	-9.1	/	1.1	-4.2	2.3	-3.3
COc1ccc(S(=O)(=O)CCC(=O)N2CCN(c3ccc(C(C)=O)cc3)CC2)cc1	-1.3	-4.3	25.3	-18.9	4.7	7.2
Brc1ccc(-c2nnc3ccc(N4CCN(c5ccccc5)CC4)nn23)cc1	1.2	0.7	29.6*	-2.5	-15.7	-1.6
CCOC(=O)c1ccc(-c2ccc(C3Nc4ccccc4C(=O)N3O)o2)cc1 (configuration not stated)	5.0	/	9.6	90.7*	-15.9	7.3
Nc1cccc(-c2cc3ccccc3oc2=O)c1	-4.8	99.0*	7.3	18.6	5.7	24.0
SMILES	ATG4B inhibitor	ALR H2O2 inh	NALP1 yeast inh	Calb FLC	UCH37 inh	NALP3 yeast inh
COCCN1C(=O)c2oc3ccccc3c(=O)c2C1c1ccc(OC)c(OC)c1 (configuration not stated)	3.5	-8.8	22.7	4.7	2.0	17.1
CCc1ccccc1N(C)S(=O)(=O)c1cc(-c2cc(C)no2)ccc1OC	-20.0	-2.2	3.9	52.8	2.6	-0.1
CC(=NNC(=O)c1ccc(Br)cc1)c1ccccc1	/	/	/	/	-1.7	/
CCN1CCCC1CN(Cc1cc2ccc(C)cc2[nH]c1=O)C(=S)Nc1ccccc1C(=O)OC (configuration not stated)	-10.2	1.6	37.0*	0.1	3.4	26.1
CCOc1ccc(-c2nnc3ccc(SCC(=O)NCc4ccco4)nn23)cc1	2.3	-0.3	1.9	-6.6	-34.2	2.6
COc1cc(C=NNC(=O)CC#N)cc(Br)c1O	/	/	/	/	-62.1	/
CCC(NC(C)C)C(O)c1ccc(O)c(O)c1 (configuration not stated)	-1.2	92.2*	26.3	/	1.5	6.5
Cn1cnnc1SCC(=O)Nc1ccc(S(N)(=O)=O)cc1	2.7	93.5*	2.1	-8.4	2.9	11.6
O=C(NN=Cc1cccnc1)c1cc(-c2ccccc2Cl)nc2ccccc12	/	/	/	/	2.2	/
CCN(CC)S(=O)(=O)c1cccc(-c2nnc(SCc3nc4ccccc4s3)o2)c1	-6.8	-26.0	24.7	11.7	0.3	14.9
Cc1c(Cl)cccc1NC(=S)NCCc1ccccn1	27.9	65.2	3.3	-0.4	6.0	3.0
COc1ccc(CNC(=O)C(=O)NCc2cccnc2)cc1	-2.4	-1.3	27.9*	-15.0	2.3	18.1
COc1ccc2c(c1)C(c1cccs1)=NNC(c1ccncc1)=N2	-15.2	3.5	-4.1	16.7	5.8	24.8
O/N=C\c1ccc(-c2ccccc2)o1	1.5	78.4*	33.1	0.7	/	37.4
CCc1n[nH]c(=S)n1N=Cc1ccc(N(CC)CC)cc1	/	/	/	/	-3.3	/
CC(=O)Nc1ccc(SCC(=O)Nc2ccc3c(c2)OCCO3)cc1	-3.9	97.9*	/	/	8.8	6.5
COc1cc(C=NNc2nc(C)cc(C)n2)cc(OC)c1OC	/	/	/	/	5.9	/
CCCCCC(=O)N/N=C/c1ccc([N+](=O)[O-])o1	10.2	-29.1	-8.0	-9.1	/	12.6
COc1ccc(N(C)S(=O)(=O)c2cccc(C(=O)Nc3nc(C)cs3)c2)cc1	1.4	97.4*	/	/	0.1	8.5
COC(=O)NN=Cc1cn(Cc2ccc(F)cc2)c2ccccc12	/	/	/	/	1.7	/
Cc1cc2n(n1)C(c1sccc1C)Nc1ccccc1-2 (configuration not stated)	-4.3	90.6*	8.3	18.5	-21.9	19.6
O=C(NN=Cc1cccc([N+](=O)[O-])c1)C1CC(=O)N(c2ccc(Br)cc2)C1 (configuration not stated)	/	/	/	/	1.8	/
C=CCC(Nc1ccccc1)c1ccc(OC)c(OC)c1 (configuration not stated)	/	96.4*	-9.8	-4.4	/	9.8
CCCCCC(=O)NN=Cc1ccc([N+](=O)[O-])o1	/	/	/	/	10.6	/
COc1ccc(C=NNC(=O)c2ccc(F)cc2)cc1COc1ccccc1C(N)=O	/	/	/	/	-7.7	/
SMILES	ATG4B inhibitor	ALR H2O2 inh	NALP1 yeast inh	Calb FLC	UCH37 inh	NALP3 yeast inh
CCn1c(SCC(=O)NN=Cc2ccccc2OCC(=O)O)nnc1-c1ccc(C)cc1	/	/	/	/	2.1	/
O=C(NCCO)c1ccc2[nH]c3c(c2c1)CCCC3	3.0	-8.1	2.1	4.6	-0.5	-0.2
Cc1ccccc1-c1nc(CS(=O)CC(=O)NCc2ccccn2)c(C)o1 (configuration not stated)	3.2	98.5*	-12.7	-4.4	2.4	21.1
O=C(O)CSc1ncnc2sc(-c3ccccc3)cc12	7.5	-4.7	-4.1	-0.5	/	3.5
Cc1nc(NC(=O)c2ccccc2)sc1C1(C)CC(c2c(Cl)cccc2Cl)=NO1 (configuration not stated)	37.0	/	/	2.4	/	11.9
Cc1ccc(/C=C/C2=NN(C)C(=O)CC2)cc1	2.1	-9.7	5.0	10.4	20.9*	1.0
Nc1ccc2nc(-c3ccccc3)[nH]c2c1	-5.5	99.2*	2.0	2.7	i	17.8
